{"data": "Measurements pooled from the literature", "cell line": "A549", "effect on": "cell growth or viability", "note": "Each line is one published result; the experiments were not run side by side."}
{"Structure (SMILES)": "CCCCCCCCCCCCCCCC(=O)O", "assay": "MTS", "setting": "24 h", "endpoint": "IC50", "value": "145 µM"}
{"Structure (SMILES)": "Nc1nc(N)c2nc(CNc3ccc(C(=O)NCCc4ccccc4)cc3)cnc2n1", "assay": "ATP luminescence", "endpoint": "GI50", "value": "38.8 µM"}
{"Structure (SMILES)": "C=C(C)[C@H](CC=C(C)C)Cc1c(O)cc(O)c2c1O[C@H](c1ccccc1O)CC2=O", "assay": "MTT", "setting": "48 h", "endpoint": "IC50", "value": "36.1 µM"}
{"Structure (SMILES)": "CN(Cc1cnc2nc(N)nc(N)c2n1)c1ccc(C(=O)N2CCCCC2)cc1", "assay": "ATP luminescence", "endpoint": "GI50", "value": "34.9 µM"}
{"Structure (SMILES)": "O=C1OC2(c3ccc(O)cc3Oc3cc(O)ccc32)c2ccc(NC(=S)NCCS)cc21", "assay": "CCK-8", "setting": "48 h", "endpoint": "CC50", "value": "> 200 µM"}
{"Structure (SMILES)": "O=C(O)CCCCC#CCCCC1CCCCC1", "assay": "MTS", "setting": "24 h", "endpoint": "IC50", "value": "40 µM"}
{"Structure (SMILES)": "CC(=O)O[C@H]1C(=O)[C@@]2(C)[C@H]([C@H](OC(=O)c3ccccc3)[C@]3(O)C[C@H](OC(=O)[C@H](O)[C@@H](NC(=O)c4ccccc4)c4ccccc4)C(C)=C1C3(C)C)[C@]1(OC(C)=O)CO[C@@H]1C[C@@H]2O", "assay": "MTT", "setting": "48 h", "endpoint": "IC50", "value": "0.45 µM"}
{"Structure (SMILES)": "C=C(C)C(CC=C(C)C)Cc1c(O)cc(OC)c2c1O[C@H](c1ccc(O)cc1O)CC2=O (single isomer, unassigned; (-))", "assay": "MTT", "endpoint": "IC50", "value": "50.5 µM"}
{"Structure (SMILES)": "C=C(C)C(O)Cc1c(O)c(CC=C(C)C)c2occ(-c3ccc(O)cc3)c(=O)c2c1O (stereo not drawn)", "assay": "MTT", "setting": "100 µg/mL", "endpoint": "viability", "value": "91.6%"}
{"Structure (SMILES)": "O=C1OC2(c3ccccc31)c1ccc(O)c(Cl)c1Oc1c2ccc(O)c1Cl", "assay": "CCK-8", "setting": "48 h", "endpoint": "CC50", "value": "> 200 µM"}
{"Structure (SMILES)": "CCOC(=O)C1CCN(C(=O)c2ccc(N(CC)Cc3cnc4nc(N)nc(N)c4n3)cc2)CC1", "assay": "ATP luminescence", "endpoint": "GI50", "value": "4.38 µM"}
{"Structure (SMILES)": "O=C1OC2(c3cc(Cl)c(O)cc3Oc3cc(O)c(Cl)cc32)c2ccccc21", "assay": "CCK-8", "setting": "48 h", "endpoint": "CC50", "value": "> 200 µM"}
{"Structure (SMILES)": "O=C(O)CCCCC#CCCCCCCCCCc1ccccc1", "assay": "MTS", "setting": "24 h", "endpoint": "IC50", "value": "18 µM"}
{"Structure (SMILES)": "O=C1OC2(c3cc(I)c(O)c(I)c3Oc3c2cc(I)c(O)c3I)c2c(Cl)c(Cl)c(Cl)c(Cl)c21", "assay": "CCK-8", "setting": "48 h", "endpoint": "CC50", "value": "> 200 µM"}
{"Structure (SMILES)": "COc1cc2oc(-c3ccc(O)cc3O)c(CC=C(C)C)c(=O)c2c(O)c1/C=C/C(C)C", "assay": "crystal violet", "setting": "72 h", "endpoint": "CC50", "value": "38 µM"}
